Assays:
Rattus norvegicus [1] = organism: Rattus norvegicus; assay: Influence on 5-hydroxyindoleacetic acid (5-HIAA)concentration in amygdala region of brain; assay type: functional, organism-based
Method in brief: (§1)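 Male Sprague-Dawley rats (150-250 g) given 4 mg/kg sc; killed 30 min later. Brain regions dissected, weighed, homogenized in 0.01 N HClO4, kept on ice 15 min, centrifuged 13000g 2 min. Supernatant analysed by HPLC with electrochemical detection: C-18 reverse-phase column, 0.1 M sodium phosphate mobile phase with EDTA, octanesulfonic acid, 10% MeOH, pH 3.8; glassy carbon electrode at +0.65. Compared with untreated controls by ANOVA and multiple regression.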

Rattus norvegicus [2] = organism: Rattus norvegicus; assay: Influence on 5-hydroxyindoleacetic acid (5-HIAA) concentration in hippocampus region of brain; assay type: functional, organism-based; method in brief: as §1
[3] = Ratio of 5-HT concentration to 5-HIAA concentration in hippocampus region of brain; assay type: functional; method in brief: as §1
Rattus norvegicus [4] = organism: Rattus norvegicus; assay: Influence on 5-hydroxy tryptamine (5-HT) concentration in amygdala region of brain; assay type: functional, organism-based; method in brief: as §1
Rattus norvegicus [5] = organism: Rattus norvegicus; assay: Influence on 5-hydroxyindoleacetic acid (5-HIAA) concentration in caudate region of brain; assay type: functional, organism-based; method in brief: as §1
[6] = Ratio of 5-HT concentration to 5-HIAA concentration in frontal cortex region of brain; assay type: functional; method in brief: as §1
Rattus norvegicus [7] = organism: Rattus norvegicus; assay: Influence on 5-hydroxy tryptamine (5-HT) concentration in septum region of brain; assay type: functional, organism-based; method in brief: as §1
[8] = Ratio of 5-HT concentration to 5-HIAA concentration in caudate region of brain; assay type: functional; method in brief: as §1
Rattus norvegicus [9] = organism: Rattus norvegicus; assay: Influence on 5-hydroxy tryptamine (5-HT) concentration in hippocampus region of brain; assay type: functional, organism-based; method in brief: as §1
Rattus norvegicus [10] = organism: Rattus norvegicus; assay: Influence on 5-hydroxy tryptamine (5-HT) concentration in parietal cortex region of brain; assay type: functional, organism-based; method in brief: as §1
Rattus norvegicus [11] = organism: Rattus norvegicus; assay: Influence on 5-hydroxyindoleacetic acid (5-HIAA) concentration in frontal cortex region of brain; assay type: functional, organism-based; method in brief: as §1
Rattus norvegicus [12] = organism: Rattus norvegicus; assay: Influence on 5-hydroxyindoleacetic acid (5-HIAA) concentration in septum region of brain; assay type: functional, organism-based; method in brief: as §1
Rattus norvegicus [13] = organism: Rattus norvegicus; assay: Influence on 5-hydroxyindoleacetic acid (5-HIAA) concentration in parietal cortex region of brain; assay type: functional, organism-based; method in brief: as §1
[14] = Ratio of 5-HT concentration to 5-HIAA concentration in amygdala region of brain; assay type: functional; method in brief: as §1
[15] = Ratio of 5-HT concentration to 5-HIAA concentration in parietal cortex region of brain; assay type: functional; method in brief: as §1
[16] = Ratio of 5-HT concentration to 5-HIAA concentration in hypothalamus region of brain; assay type: functional; method in brief: as §1
[17] = Ratio of 5-HT concentration to 5-HIAA concentration in olfactory tubercle region of brain; assay type: functional; method in brief: as §1
Rattus norvegicus [18] = organism: Rattus norvegicus; assay: Influence on 5-hydroxy tryptamine (5-HT) concentration in olfactory tubercle region of brain; assay type: functional, organism-based; method in brief: as §1
Rattus norvegicus [19] = organism: Rattus norvegicus; assay: Influence on 5-hydroxy tryptamine (5-HT) concentration in caudate region of brain; assay type: functional, organism-based; method in brief: as §1
Rattus norvegicus [20] = organism: Rattus norvegicus; assay: Influence on 5-hydroxyindoleacetic acid (5-HIAA) concentration in olfactory tubercle region of brain; assay type: functional, organism-based; method in brief: as §1
Rattus norvegicus [21] = organism: Rattus norvegicus; assay: Influence on 5-hydroxy tryptamine (5-HT) concentration in frontal cortex region of brain; assay type: functional, organism-based; method in brief: as §1
Rattus norvegicus [22] = organism: Rattus norvegicus; assay: Influence on 5-hydroxy tryptamine (5-HT) concentration in hypothalamus region of brain; assay type: functional, organism-based; method in brief: as §1
Rattus norvegicus [23] = organism: Rattus norvegicus; assay: Influence on 5-hydroxyindoleacetic acid (5-HIAA) concentration in hypothalamus region of brain; assay type: functional, organism-based; method in brief: as §1
[24] = Ratio of 5-HT concentration to 5-HIAA concentration in septum region of brain; assay type: functional; method in brief: as §1

CCCN(CCC)C1CCc2cccc(O)c2C1 (centres undefined) [8-OH-DPAT]
Concentration (Rattus norvegicus [1]): 1 nM/g
Concentration (Rattus norvegicus [2]): 1.7 nM/g
Ratio [3]: 2.5
Concentration (Rattus norvegicus [4]): 4.9 nM/g
Concentration (Rattus norvegicus [5]): 2.6 nM/g
Ratio [6]: 5.8
Concentration (Rattus norvegicus [7]): 4.5 nM/g
Ratio [8]: 1.5
Concentration (Rattus norvegicus [9]): 4.2 nM/g
Concentration (Rattus norvegicus [10]): 3.1 nM/g
Concentration (Rattus norvegicus [11]): 0.8 nM/g
Concentration (Rattus norvegicus [12]): 1.5 nM/g
Concentration (Rattus norvegicus [13]): 0.8 nM/g
Ratio [14]: 5.8
Ratio [15]: 4.1
Ratio [16]: 3.9
Ratio [17]: 5.9
Concentration (Rattus norvegicus [18]): 8.3 nM/g
Concentration (Rattus norvegicus [19]): 3.6 nM/g
Concentration (Rattus norvegicus [20]): 1.4 nM/g
Concentration (Rattus norvegicus [21]): 4.2 nM/g
Concentration (Rattus norvegicus [22]): 7.1 nM/g
Concentration (Rattus norvegicus [23]): 1.9 nM/g
Ratio [24]: 3
